High-throughput results (PubChem)
GSTO1 counter: counter-screen for RBBP9 inhibitors: inhibitors of human GSTO1; P78417; recombinant GSTO1, activity-based probe fluorescence polarization; inhibition, % at 5.96 µM; 300,000 tested, 1.1% active; AID 1974;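 active = inhibition above the campaign mean inhibition plus 3 SD, cut at about 35% in these data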;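 note: 0% = GSTO1-1 with DMSO and 100% = wells lacking GSTO1-1 enzyme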
Target sequence (P78417 whole entry, looked up): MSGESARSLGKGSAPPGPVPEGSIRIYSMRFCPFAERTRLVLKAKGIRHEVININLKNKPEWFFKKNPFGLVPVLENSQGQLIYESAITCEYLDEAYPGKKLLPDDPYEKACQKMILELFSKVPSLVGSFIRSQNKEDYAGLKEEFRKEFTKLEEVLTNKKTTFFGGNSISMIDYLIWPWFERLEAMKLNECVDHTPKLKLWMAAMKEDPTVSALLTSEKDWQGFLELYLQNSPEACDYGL
PRMT1 inh: inhibitors of human PRMT1; AID 652257; inhibition, % at 2.79 µM; recombinant PRMT1, activity-based probe fluorescence polarization; Q99873; 370,000 tested, 1.3% active;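 active = inhibition above about 21% made by adding two undisclosed values, limit read from the data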
PAD4 FP inh: inhibitors of human PAD4 | recombinant PAD4, RCA probe fluorescence polarization | inhibition, % at 6.36 µM | 330,000 tested, 0.41% active | AID 485272;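 active = percent inhibition above a cutoff equal to the mean of all tested compounds plus 3 SD, cut at about 15% in these data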;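 note: 0% = PAD4 with RCA probe and DMSO and 100% = probe without PAD4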
CTSL1 counter: counter-screen for PFM18AAP inhibitors: inhibitors of F. hepatica cathepsin L1 | recombinant F. hepatica cathepsin L1, Z-Leu-Arg-MCA fluorescence | inhibition, % at 5.96 µM | 300,000 tested, 0.49% active | AID 1906;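 active = inhibition above the mean of all tested compounds plus 3 SD, set per screening campaign, cut at about 17% in these data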;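 note: 0% = plate median of test compound wells and 100% = 1 µM Z-Phe-Ala-diazomethylketone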
TDP2 absorb: blocks human TDP2 phosphodiesterase activity | O95551 | recombinant TDP2, T5PNP hydrolysis, p-nitrophenol absorbance 415 nm | inhibition, % at 12.8 µM | 370,000 tested, 0.34% active | AID 720702;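 active = inhibition above the mean of all tested compounds plus 3 SD, set per campaign, cut at about 25% in these data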;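 note: 0% = DMSO with enzyme and 100% = buffer with substrate but no TDP2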
Target sequence (O95551 whole entry, looked up): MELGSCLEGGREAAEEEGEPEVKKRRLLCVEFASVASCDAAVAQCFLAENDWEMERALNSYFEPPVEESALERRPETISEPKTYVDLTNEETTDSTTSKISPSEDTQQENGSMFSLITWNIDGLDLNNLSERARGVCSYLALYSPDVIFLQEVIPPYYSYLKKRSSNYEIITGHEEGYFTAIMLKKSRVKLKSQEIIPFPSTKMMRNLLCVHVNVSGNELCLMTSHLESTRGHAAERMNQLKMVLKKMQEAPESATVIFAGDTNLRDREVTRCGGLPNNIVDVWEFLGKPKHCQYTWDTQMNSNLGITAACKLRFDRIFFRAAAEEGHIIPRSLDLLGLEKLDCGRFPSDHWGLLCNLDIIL
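System – recombinant human TDP2 · Amount – 120 nM TDP2 per well · Buffer or medium – Mg2+-containing Tris-HCl buffer, pH 7.5 · Reagent – T5PNP substrate, 5 mM · Dosing – 12.8 µM single point, 1% DMSO · Incubation – 2 h at 37 °C · Measured by – epi absorbance · Read-out basis – percent inhibition · Benchmarks – high control without enzyme, low control DMSO plus TDP2 · Repeats – singlicate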
GSTO1 confirm: confirmation of human GSTO1 inhibitors | shares compounds with GSTO1 counter | inhibition, % at 5.96 µM | 2,400 tested, 54% active | recombinant GSTO1, probe fluorescence polarization;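 active = inhibition above the primary screen's cutoff, its mean inhibition plus 3 SD, cut at about 35% in these data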;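 note: loss of polarization as inhibitors block binding of rhodamine sulfonate ester activity probe; 0% = GSTO1 with DMSO and 100% = wells lacking GSTO1 enzyme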
PAD4 confirm: confirmation of human PAD4 inhibitors; inhibition, % at 6.36 µM; shares compounds with PAD4 FP inh; 1,200 tested, 28% active; recombinant PAD4, RCA probe fluorescence polarization;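 active = mean inhibition across replicates above the hit cutoff set by the earlier primary screen, cut at about 15% in these data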;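 note: inhibitors block active-site labeling by the probe so polarization falls; 0% = PAD4 with probe and DMSO and 100% = probe without PAD4 enzyme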
TDP2 inh conf: confirmation of human TDP2 inhibitors; recombinant human TDP2, absorbance read-out; AID 743263; shares compounds with TDP2 absorb; inhibition, % at 12.8 µM; 1,100 tested, 22% active; in the data active = inhibition above about 25%;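 note: 0% = vehicle with enzyme and 100% = no enzyme buffer only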
* marks the source's active call; other numbers are inactive results. Only some compounds are listed: those with a hit (about 2.5% of all), similar ones and a draw of the others.

How did CCOC(=O)Cc1[nH]nc2c1C(c1cc(OC)ccc1OC)C(C#N)=C(N)O2 (stereo unspecified) do in these assays?
GSTO1 counter: 8.4; PRMT1 inh: 0.3; PAD4 FP inh: -6.8; CTSL1 counter: 5.2; TDP2 absorb: 0.4

How did CCOC(=O)/C(C#N)=C\c1ccc2c(c1)OCO2 do in these assays?
GSTO1 counter: 2.5; PRMT1 inh: -0.2; PAD4 FP inh: -2.3; CTSL1 counter: -1.7; TDP2 absorb: -7.1

How did CN(CCc1ccccn1)C(=O)Cn1nc(-c2ccccc2)ccc1=O do in these assays?
PRMT1 inh: 0.4; TDP2 absorb: -6.8

Results for COc1ccccc1OS(=O)(=O)c1ccc(NC(C)=O)cc1 ?
GSTO1 counter: 13.7; PRMT1 inh: -2.1; PAD4 FP inh: 0.0; CTSL1 counter: 1.5; TDP2 absorb: -3.3

How did CCN1CC2=C(OC(N)=C(C#N)C2c2cccs2)/C(=C/c2cccs2)C1 (stereo unspecified) do in these assays?
GSTO1 counter: 5.7; PRMT1 inh: 6.2; PAD4 FP inh: 1.8; CTSL1 counter: -0.7; TDP2 absorb: -6.0

What do the screens show for `COC(=O)Nc1ccc(SCC(=O)c2cccc([N+](=O)[O-])c2)cc1`?
GSTO1 counter: 10.5; PRMT1 inh: 69.0*; PAD4 FP inh: 25.8*; CTSL1 counter: -17.2; TDP2 absorb: 7.6; PAD4 confirm: 18.8*

What do the screens show for `O=C(COC(=O)c1ccc([N+](=O)[O-])s1)Nc1ccccc1`?
GSTO1 counter: 64.8*; PRMT1 inh: -0.7; PAD4 FP inh: 33.4*; CTSL1 counter: 74.3*; TDP2 absorb: 49.8*; GSTO1 confirm: 12.9; PAD4 confirm: 4.2; TDP2 inh conf: 22.2

What do the screens show for `CCC(=Nc1ccc(N)cc1)C1=C(O)C(C(=O)OC)C(C)(C)CC1=O` (stereo unspecified)?
GSTO1 counter: 84.7*; PRMT1 inh: 11.0; PAD4 FP inh: 73.5*; CTSL1 counter: 5.9; TDP2 absorb: 55.0*; GSTO1 confirm: 6.3; PAD4 confirm: 6.9; TDP2 inh conf: 17.3

Results for O=C1C(Nc2ccccc2)=C(N2CCCCC2)C(=O)c2ccccc21 ?
GSTO1 counter: 62.2*; PRMT1 inh: 4.0; PAD4 FP inh: 14.9*; CTSL1 counter: 49.5*; TDP2 absorb: 59.1*; GSTO1 confirm: 56.2*; PAD4 confirm: -4.5; TDP2 inh conf: 57.3*

What do the screens show for `Nn1cnnc1N/N=C/c1ccc(Cl)c([N+](=O)[O-])c1`?
GSTO1 counter: 38.8*; PRMT1 inh: 1.1; PAD4 FP inh: 56.0*; CTSL1 counter: 1.3; TDP2 absorb: 75.0*; GSTO1 confirm: 6.1; PAD4 confirm: -1.5; TDP2 inh conf: 37.5*

How did O=C(NC1(O)C(=O)c2ccccc2C1=O)c1ccc(C(F)(F)F)cc1 do in these assays?
GSTO1 counter: 84.2*; PRMT1 inh: 1.6; PAD4 FP inh: 39.9*; CTSL1 counter: 57.3*; TDP2 absorb: 37.2*; GSTO1 confirm: 77.5*; PAD4 confirm: 39.9*; TDP2 inh conf: 83.1*

Results for C(=N\c1nccs1)/c1c[nH]c2ccccc12 ?
GSTO1 counter: 5.7; PRMT1 inh: 8.0; PAD4 FP inh: -3.1; CTSL1 counter: 1.4; TDP2 absorb: -5.8

What do the screens show for `CN(C)c1ccc(N/C=C/C(=O)C(C)(C)C)cc1`?
GSTO1 counter: 82.7*; PRMT1 inh: 8.7; PAD4 FP inh: 18.1*; CTSL1 counter: -1.7; TDP2 absorb: 54.6*; GSTO1 confirm: 12.5; PAD4 confirm: -8.9; TDP2 inh conf: -4.4

How did COC(=O)c1cn(-c2ccc3c(c2)[C@@]2(CC(=O)N(C)C2c2ccccc2)C(=O)N3CC(C)C)nn1 (stereo partly specified) do in these assays?
PRMT1 inh: -0.7; TDP2 absorb: -9.5

Results for O=c1cc(-c2ccc(Br)cc2)[nH][nH]1 ?
GSTO1 counter: 24.0; PRMT1 inh: -1.1; PAD4 FP inh: 56.5*; CTSL1 counter: -1.1; TDP2 absorb: 51.0*; PAD4 confirm: -0.9; TDP2 inh conf: 10.2

Results for O=[N+]([O-])c1cc([N+](=O)[O-])c2nonc2c1Nc1ccc(O)cc1 ?
GSTO1 counter: 64.9*; PRMT1 inh: 8.5; PAD4 FP inh: 55.1*; CTSL1 counter: 0.7; TDP2 absorb: 24.6*; GSTO1 confirm: 53.5*; PAD4 confirm: 8.4; TDP2 inh conf: 6.6

How did CC1=NN(c2ccccc2)C(=O)C1 do in these assays?
GSTO1 counter: 71.8*; PRMT1 inh: 14.8; PAD4 FP inh: 44.9*; CTSL1 counter: 7.9; TDP2 absorb: 66.5*; GSTO1 confirm: 10.3; PAD4 confirm: -3.0; TDP2 inh conf: 7.9

Results for FC(F)(F)c1ccccc1Cc1c(-c2cccc(Cl)c2)nc2ccc(Br)cn12 ?
PRMT1 inh: -0.7; TDP2 absorb: 3.5

How did COc1ccc2[nH]c3c(c2c1)CCN[C@]31C(=O)N(Cc2ccccc2)c2ccccc21 do in these assays?
PRMT1 inh: 2.5; TDP2 absorb: -3.7

Results for Cc1ccc(NC(=O)CSc2nnc(-c3cc(-c4ccc(Cl)cc4)n[nH]3)n2N)cc1 ?
PRMT1 inh: -1.0; TDP2 absorb: -5.5

What do the screens show for `COc1ccc2c(c1)N[C@@](CCN1C(=O)c3ccccc3C1=O)(c1[nH]c3ccccc3c1CCN1C(=O)c3ccccc3C1=O)C2=O`?
PRMT1 inh: 5.9; TDP2 absorb: -1.9

How did CCOc1ccc2cc(C3CC(c4ccco4)=NN3S(=O)(=O)c3ccccc3)c(Cl)nc2c1 (stereo unspecified) do in these assays?
GSTO1 counter: -1.0; PRMT1 inh: 3.1; PAD4 FP inh: -1.5; CTSL1 counter: 0.0; TDP2 absorb: 11.6

Results for COc1cc(/C=C2\SC(=O)N(c3ccc(Cl)cc3)C2=O)cc([N+](=O)[O-])c1O ?
PRMT1 inh: 1.9; TDP2 absorb: 10.3

What do the screens show for `COc1ccc(/C=C2/C(=O)N(c3ccccc3)N=C2C)cc1Br`?
GSTO1 counter: 58.4*; PRMT1 inh: 3.9; PAD4 FP inh: 42.8*; CTSL1 counter: -0.3; TDP2 absorb: 70.1*; GSTO1 confirm: 19.4; TDP2 inh conf: 27.3*

How did CCOC(=O)Cn1cc(C#N)c2ccccc21 do in these assays?
GSTO1 counter: -2.7; PRMT1 inh: -2.9; PAD4 FP inh: -7.1; CTSL1 counter: -0.6; TDP2 absorb: 3.4

Results for COC(=O)CC1=NN(c2ccc(OC)cc2)C(=O)C1 ?
GSTO1 counter: 20.9; PRMT1 inh: 2.2; PAD4 FP inh: -12.4; CTSL1 counter: 1.6; TDP2 absorb: 0.2

Results for O=S1(=O)c2ccc(Br)cc2OC[C@H](Cc2ccccc2)N1Cc1cn(Cc2ccc(Cl)cc2)nn1 ?
PRMT1 inh: -2.0; TDP2 absorb: 7.5

Results for CCCCC(=Nc1ccc(N)cc1)C1=C(O)C(C(=O)OC)C(C)(C)CC1=O (stereo unspecified) ?
GSTO1 counter: 85.8*; PRMT1 inh: 17.4; PAD4 FP inh: 75.2*; CTSL1 counter: 2.8; TDP2 absorb: 60.3*; GSTO1 confirm: 3.2; PAD4 confirm: 1.9; TDP2 inh conf: 16.6
